Drawing on ChEMBL document CHEMBL3853298, “Total synthesis and in vitro bioevaluation of clavaminols A, C, H & deacetyl clavaminol H as potential chemotherapeutic and antibiofilm agents” (Eur J Med Chem, 2016), this text covers IC50, MFC and MIC for 3 compounds.

≈ marks a conversion by molar mass, not a printed value.

Assay [1] can be described thus: Cytotoxicity against human SKOV3 cells assessed as cell growth inhibition by MTT assay. The format is functional, cell-based. The conditions noted are these: SK-OV-3.
Assay [2] can be described thus: Cytotoxicity against human DU145 cells assessed as cell growth inhibition by MTT assay. The format is functional, cell-based. The following applies: DU-145.
Assay [3] can be described thus: Cytotoxicity against human HeLa cells assessed as cell growth inhibition by MTT assay. The format is functional, cell-based.
Assay [4] can be described thus: Cytotoxicity against human MCF7 cells assessed as cell growth inhibition by MTT assay. The format is functional, cell-based. A general note: Tetrazolium dyes change colour on reduction, which living cells bring about.
Assay [5] concerns Candida albicans. In words: Fungicidal activity against Candida albicans MTCC 7315 after 24 hrs. The format is functional. The following applies: MTCC 7315, 24 h. The method, boiled down: (§1)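 Candida grown overnight in Mueller Hinton broth. Compound serially diluted in the same broth from 150 to 0 and inoculated to a final 1.5 × 10^8 CFU/mL (0.5 McFarland), then 24 h at 37 °C. Tube contents plated onto Mueller Hinton agar for 24 h at 37 °C. MFC is the lowest concentration killing the yeast. Duplicates.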

The test system of assay [6] is Candida parapsilosis. Put plainly: Fungicidal activity against Candida parapsilosis MTCC 1744 after 24 hrs. The format is functional. The following applies: Lodderomyces parapsilosis, MTCC 1744, 24 h. Summed up:
(§2)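 Broth dilution in Mueller Hinton broth with serial compound concentrations from […]. Overnight Candida cultures added to a final 1.5 × 10^8 CFU/mL (0.5 McFarland). Incubated 24 h at 37 °C, then 10 µL of each tube plated on Mueller Hinton agar for 24 h at 37 °C. MFC taken as the lowest concentration that kills the strain. Run in duplicate.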

The subject of assay [7] is Candida albicans. Put plainly: Fungicidal activity against Candida albicans MTCC 854 after 24 hrs. The format is functional. The following applies: MTCC 854, 24 h. The method, boiled down:
as §1

In assay [8] the test system is Candida albicans. Put plainly: Antifungal activity against Candida albicans MTCC 3017 after 24 hrs by well diffusion method. The following applies: MTCC 3017, 24 h. The format is functional. Summed up:
(§3)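 Candida/Issatchenkia lawns (0.1 mL suspension) on Mueller-Hinton agar; 6.0 mm bored wells receive compound across a 250 to 0.48 per-well dose range, methanol as negative control. Plates kept 24 h at 30 °C. MIC is the lowest concentration producing a visible inhibition zone. Duplicate runs, mean values.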
Background: In agar diffusion tests the substance spreads into inoculated agar from a disc or well.

The test system of assay [9] is Candida albicans. Put plainly: Fungicidal activity against Candida albicans MTCC 3018 after 24 hrs. The format is functional. The conditions noted are these: MTCC 3018, 24 h. The method, boiled down:
as §1

Assay [10] has as its system [Candida] aaseri. In words: Fungicidal activity against Candida aaseri MTCC 1962 after 24 hrs. The format is functional. The conditions noted are these: Yamadazyma aaseri, MTCC 1962, 24 h. The method, boiled down: as §1
The test system of assay [11] is [Candida] aaseri. In words: Antifungal activity against Candida aaseri MTCC 1962 after 24 hrs by well diffusion method. The conditions noted are these: Yamadazyma aaseri, MTCC 1962, 24 h. The format is functional. The method, boiled down:
as §3

The test system of assay [12] is Candida albicans. Put plainly: Antifungal activity against Candida albicans MTCC 854 after 24 hrs by well diffusion method. The format is functional. The following applies: MTCC 854, 24 h. Summed up: as §3
The test system of assay [13] is Candida albicans. Put plainly: Antifungal activity against Candida albicans MTCC 3018 after 24 hrs by well diffusion method. The format is functional. The conditions noted are these: MTCC 3018, 24 h. The method, boiled down:
as §3

Assay [14] deals with Pichia sporocuriosa. In words: Fungicidal activity against Issatchenkia hanoiensis MTCC 4755 after 24 hrs. The format is functional. The conditions noted are these: MTCC 4755, 24 h. Summed up: as §2
Assay [15] concerns Nakaseomyces glabratus. In words: Fungicidal activity against Candida glabrata MTCC 3019 after 24 hrs. The format is functional. The conditions noted are these: MTCC 3019, 24 h. Summed up: as §1
A short description of assay [16]: Antifungal activity against Candida krusei MTCC 3020 after 24 hrs by well diffusion method. The format is functional. The conditions noted are these: Pichia kudriavzevii. Summed up: as §3
Assay [17] concerns Candida albicans. Put plainly: Antifungal activity against Candida albicans MTCC 4748 after 24 hrs by well diffusion method. The format is functional. The following applies: MTCC 4748, 24 h. The method, boiled down: as §3
Assay [18] deals with Pichia kudriavzevii. In words: Fungicidal activity against Candida krusei MTCC 3020 after 24 hrs. The format is functional. The conditions noted are these: MTCC 3020, 24 h. Summed up:
as §2

The subject of assay [19] is Pichia sporocuriosa. Put plainly: Antifungal activity against Issatchenkia hanoiensis MTCC 4755 after 24 hrs by well diffusion method. The following applies: MTCC 4755, 24 h. The format is functional. Summed up:
as §3

Assay [20] can be described thus: Antifungal activity against Candida glabrata MTCC 3019 after 24 hrs by well diffusion method. The format is functional. The following applies: Nakaseomyces glabratus. The method, boiled down:
as §3

In assay [21] the test system is Candida albicans. Put plainly: Fungicidal activity against Candida albicans MTCC 3958 after 24 hrs. The conditions noted are these: MTCC 3958, 24 h. The format is functional. The method, boiled down: as §1
Assay [22] relates to Candida albicans. In words: Fungicidal activity against Candida albicans MTCC 1637 after 24 hrs. The format is functional. The following applies: MTCC 1637, 24 h. Summed up: as §1
The subject of assay [23] is Candida albicans. Put plainly: Antifungal activity against Candida albicans MTCC 7315 after 24 hrs by well diffusion method. The format is functional. The conditions noted are these: MTCC 7315, 24 h. The method, boiled down: as §3
The subject of assay [24] is Candida albicans. In words: Antifungal activity against Candida albicans MTCC 227 after 24 hrs by well diffusion method. The following applies: MTCC 227, 24 h. The format is functional. Summed up:
as §3

For assay [25], the system named is Candida albicans. In words: Antifungal activity against Candida albicans MTCC 1637 after 24 hrs by well diffusion method. The format is functional. The following applies: MTCC 1637, 24 h. Summed up: as §3
Assay [26] in a line: Antifungal activity against Candida parapsilosis MTCC 1744 after 24 hrs by well diffusion method. The format is functional. The method, boiled down:
as §3

In assay [27] the test system is Candida albicans. In words: Fungicidal activity against Candida albicans MTCC 3017 after 24 hrs. The format is functional. The conditions noted are these: MTCC 3017, 24 h. The method, boiled down:
as §1

Assay [28] relates to Candida albicans. In words: Antifungal activity against Candida albicans MTCC 183 after 24 hrs by well diffusion method. The format is functional. The conditions noted are these: MTCC 183, 24 h. The method, boiled down: as §3
Assay [29] concerns Candida albicans. In words: Fungicidal activity against Candida albicans MTCC 183 after 24 hrs. The format is functional. The conditions noted are these: MTCC 183, 24 h. The method, boiled down:
as §1

The subject of assay [30] is Candida albicans. In words: Fungicidal activity against Candida albicans MTCC 227 after 24 hrs. The format is functional. The conditions noted are these: MTCC 227, 24 h. Summed up:
as §1

Assay [31] has as its system Candida albicans. In words: Fungicidal activity against Candida albicans MTCC 4748 after 24 hrs. The format is functional. The conditions noted are these: MTCC 4748, 24 h. Summed up: as §1
The test system of assay [32] is Candida albicans. Put plainly: Antifungal activity against Candida albicans MTCC 3958 after 24 hrs by well diffusion method. The format is functional. The following applies: MTCC 3958, 24 h. Summed up:
as §3

For the compound `CCCCCCCCC[C@H](O)[C@@H](C)NC(C)=O` [CLAVAMINOL C], the IC50 – broadly, the concentration that inhibits the measured activity by half – in [1] was 14.1 µM; in [2] it was 18.3 µM; in assay [3] it was 18.5 µM; in assay [4], 16.3 µM.
As to `COc1cccc2c1C(=O)c1c(O)c3c(c(O)c1C2=O)C[C@@](O)(C(=O)CO)C[C@@H]3O[C@H]1C[C@H](N)[C@H](O)[C@H](C)O1` [DOXORUBICIN], the concentration for half-maximal inhibition (IC50) came out at 0.7 µM in assay [1], 0.7 µM in assay [2] and 0.8 µM in assay [4].
`Clc1ccc(COC(Cn2ccnc2)c2ccc(Cl)cc2Cl)c(Cl)c1` (stereo not given) [MICONAZOLE]: the MFC (commonly the smallest concentration meeting the test's criterion for killing the fungus) was 7.8 µg/mL (≈ 18.7 µM) in [5]; 7.8 µg/mL (≈ 18.7 µM) in assay [6]; 15.6 µg/mL (≈ 37.5 µM) in assay [7]; 7.8 µg/mL (≈ 18.7 µM) in [9]; 7.8 µg/mL (≈ 18.7 µM) in assay [10]; 7.8 µg/mL (≈ 18.7 µM) in assay [14]. Moreover, the minimal fungicidal concentration (MFC) in [15] was determined as 15.6 µg/mL (≈ 37.5 µM); in [18] it was 7.8 µg/mL (≈ 18.7 µM); in assay [21], 15.6 µg/mL (≈ 37.5 µM); in assay [22], 15.6 µg/mL (≈ 37.5 µM); in assay [27] it was 7.8 µg/mL (≈ 18.7 µM); in assay [29], 7.8 µg/mL (≈ 18.7 µM). Besides, the MFC turned out to be 15.6 µg/mL (≈ 37.5 µM) in assay [30] and 7.8 µg/mL (≈ 18.7 µM) in [31]. Moreover, the minimum inhibitory concentration (MIC) in [8], in assay [11], in assay [12], in assay [13], in [16] and in assay [17] was 7.8 µg/mL (≈ 18.7 µM) throughout. In addition, the MIC in assay [19], in assay [20], in assay [23], in [24], in assay [25] and in [26] was 7.8 µg/mL (≈ 18.7 µM) in each case. Also, the MIC in assay [28] and in assay [32] was 7.8 µg/mL (≈ 18.7 µM) throughout.
